How the values were obtained:
Assay type in all cases: functional
SK-MEL-28 = test: Growth inhibition of human SK-MEL-28 cells after 48 hrs by sulforhodamine B assay; conditions: SK-MEL-28, 48 h
Procedure, shortened: (§1)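 Five-dose concentration series run across a panel of 60 human tumour cell lines. GI50 is taken as the drug concentration giving a 50% reduction in net protein increase relative to untreated control cells.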

[1] = Growth inhibition of human HCC2998 cells after 48 hrs by sulforhodamine B assay; conditions: HCC 2998, 48 h
Procedure, shortened: (§2)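 Five-dose testing against a 60-line human tumor cell panel. GI50 is the drug concentration giving a 50% reduction in net protein increase relative to untreated control cells.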

MDA-MB-435 = test: Growth inhibition of human MDA-MB-435 cells after 48 hrs by sulforhodamine B assay; conditions: MDA-MB-435, 48 h; procedure, shortened: as §2
[2] = Growth inhibition of human SF268 cells after 48 hrs by sulforhodamine B assay; conditions: SF-268, 48 h; procedure, shortened: as §1
[3] = Growth inhibition of human OVCAR3 cells after 48 hrs by sulforhodamine B assay; conditions: OVCAR-3, 48 h; procedure, shortened: as §1
[4] = Growth inhibition of human HOP92 cells after 48 hrs by sulforhodamine B assay; conditions: HOP-92, 48 h; procedure, shortened: as §2
[5] = Growth inhibition of human UO31 cells after 48 hrs by sulforhodamine B assay; conditions: UO-31, 48 h
Procedure, shortened: (§3)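 Five-dose testing across the 60-line human tumour cell panel. GI50 is the drug concentration that gives a 50% reduction in net protein increase relative to control cells.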

MDA-MB-231 = test: Growth inhibition of human MDA-MB-231 cells after 48 hrs by sulforhodamine B assay; conditions: MDA-MB-231, 48 h; procedure, shortened: as §2
NCI-H522 = test: Growth inhibition of human NCI-H522 cells after 48 hrs by sulforhodamine B assay; conditions: NCI-H522, 48 h; procedure, shortened: as §1
[6] = Growth inhibition of human MOLT4 cells after 48 hrs by sulforhodamine B assay; conditions: MOLT-4, 48 h; procedure, shortened: as §1
[7] = Growth inhibition of human IGROV1 cells after 48 hrs by sulforhodamine B assay; conditions: IGROV-1, 48 h; procedure, shortened: as §2
[8] = Growth inhibition of human Hs 578T cells after 48 hrs by sulforhodamine B assay; procedure, shortened: as §2
A549 = test: Growth inhibition of human A549/ATCC cells after 48 hrs by sulforhodamine B assay; conditions: A549, 48 h; procedure, shortened: as §2
[9] = Growth inhibition of human COLO205 cells after 48 hrs by sulforhodamine B assay; conditions: COLO 205, 48 h; procedure, shortened: as §2
[10] = Growth inhibition of human HOP62 cells after 48 hrs by sulforhodamine B assay; conditions: HOP-62, 48 h; procedure, shortened: as §2
[11] = Growth inhibition of human HCT116 cells after 48 hrs by sulforhodamine B assay; conditions: HCT-116, 48 h; procedure, shortened: as §2
A498 = test: Growth inhibition of human A498 cells after 48 hrs by sulforhodamine B assay; conditions: A498, 48 h; procedure, shortened: as §2
[12] = Growth inhibition of human HCT15 cells after 48 hrs by sulforhodamine B assay; conditions: HCT-15, 48 h; procedure, shortened: as §2
[13] = Growth inhibition of human UACC62 cells after 48 hrs by sulforhodamine B assay; conditions: UACC-62, 48 h; procedure, shortened: as §3
[14] = Growth inhibition of human SKOV3 cells after 48 hrs by sulforhodamine B assay; conditions: SK-OV-3, 48 h; procedure, shortened: as §1
786-0 = test: Growth inhibition of human 786-0 cells after 48 hrs by sulforhodamine B assay; conditions: 786-0, 48 h; procedure, shortened: as §2
[15] = Growth inhibition of human Caki1 cells after 48 hrs by sulforhodamine B assay; conditions: CAKI-1, 48 h; procedure, shortened: as §2
[16] = Growth inhibition of human SF539 cells after 48 hrs by sulforhodamine B assay; conditions: SF-539, 48 h; procedure, shortened: as §1
[17] = Growth inhibition of human SF295 cells after 48 hrs by sulforhodamine B assay; conditions: SF-295, 48 h; procedure, shortened: as §1
MCF7 = test: Growth inhibition of human MCF7 cells after 48 hrs by sulforhodamine B assay; conditions: MCF7, 48 h; procedure, shortened: as §2
SK-MEL-5 = test: Growth inhibition of human SK-MEL-5 cells after 48 hrs by sulforhodamine B assay; conditions: SK-MEL-5, 48 h; procedure, shortened: as §1
[18] = Growth inhibition of human DU145 cells after 48 hrs by sulforhodamine B assay; conditions: DU-145, 48 h; procedure, shortened: as §2
ACHN = test: Growth inhibition of human ACHN cells after 48 hrs by sulforhodamine B assay; procedure, shortened: as §2
[19] = Growth inhibition of human OVCAR4 cells after 48 hrs by sulforhodamine B assay; conditions: OVCAR-4, 48 h; procedure, shortened: as §1
MDA-MB-468 = test: Growth inhibition of human MDA-MB-468 cells after 48 hrs by sulforhodamine B assay; conditions: MDA-MB-468, 48 h; procedure, shortened: as §2
[20] = Growth inhibition of human RPMI8226 cells after 48 hrs by sulforhodamine B assay; conditions: RPMI-8226, 48 h; procedure, shortened: as §1
SR = test: Growth inhibition of human SR cells after 48 hrs by sulforhodamine B assay; procedure, shortened: as §1
CCRF-CEM = test: Growth inhibition of human CCRF-CEM cells after 48 hrs by sulforhodamine B assay; procedure, shortened: as §2
NCI-H23 = test: Growth inhibition of human NCI-H23 cells after 48 hrs by sulforhodamine B assay; conditions: NCI-H23, 48 h; procedure, shortened: as §1
[21] = Growth inhibition of human PC3 cells after 48 hrs by sulforhodamine B assay; conditions: PC-3, 48 h; procedure, shortened: as §1
[22] = Growth inhibition of human LOXIMVI cells after 48 hrs by sulforhodamine B assay; conditions: LOX IMVI; procedure, shortened: as §2
HT-29 = test: Growth inhibition of human HT-29 cells after 48 hrs by sulforhodamine B assay; conditions: HT-29, 48 h; procedure, shortened: as §2
[23] = Growth inhibition of human SW620 cells after 48 hrs by sulforhodamine B assay; conditions: SW-620, 48 h; procedure, shortened: as §1
[24] = Growth inhibition of human HL-60(TB) cells after 48 hrs by sulforhodamine B assay; conditions: HL-60, 48 h
Procedure, shortened: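 Five-dose study across the 60-cell human tumour panel. GI50 is the drug concentration giving a 50% reduction in net protein increase relative to control cells.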

[25] = Growth inhibition of human SNB19 cells after 48 hrs by sulforhodamine B assay; conditions: SNB-19, 48 h; procedure, shortened: as §1
M14 = test: Growth inhibition of human M14 cells after 48 hrs by sulforhodamine B assay; conditions: M14, 48 h; procedure, shortened: as §2
U-251 = test: Growth inhibition of human U251 cells after 48 hrs by sulforhodamine B assay; conditions: U-251, 48 h; procedure, shortened: as §1
[26] = Growth inhibition of human NCI-ADR-RES cells after 48 hrs by sulforhodamine B assay; procedure, shortened: as §1
[27] = Growth inhibition of human SNB75 cells after 48 hrs by sulforhodamine B assay; conditions: SNB-75, 48 h; procedure, shortened: as §1
SK-MEL-2 = test: Growth inhibition of human SK-MEL-2 cells after 48 hrs by sulforhodamine B assay; conditions: SK-MEL-2, 48 h; procedure, shortened: as §1
KM12 = test: Growth inhibition of human KM12 cells after 48 hrs by sulforhodamine B assay; conditions: KM12, 48 h; procedure, shortened: as §2

COc1ccc(/C=C/c2cc(OC)c(OC)c(OC)c2)cc1
GI50 (SK-MEL-28): 3.86 µM
GI50 [1]: 3.59 µM
GI50 (MDA-MB-435): 1.04 µM
GI50 [2]: 7.59 µM
GI50 [3]: 3.45 µM
GI50 [4]: 7.23 µM
GI50 [5]: 3.69 µM
GI50 (MDA-MB-231): 3.74 µM
GI50 (NCI-H522): 3.7 µM
GI50 [6]: 3.22 µM
GI50 [7]: 5.29 µM
GI50 [8]: 3.09 µM
GI50 (A549): 3.7 µM
GI50 [9]: 2.07 µM
GI50 [10]: 3.14 µM
GI50 [11]: 3.23 µM
GI50 (A498): 0.74 µM
GI50 [12]: 2.82 µM
GI50 [13]: 2.37 µM
GI50 [14]: 3.34 µM
GI50 (786-0): 5.42 µM
GI50 [15]: 3 µM
GI50 [16]: 2.18 µM
GI50 [17]: 2.18 µM
GI50 (MCF7): 1.66 µM
GI50 (SK-MEL-5): 2.5 µM
GI50 [18]: 4.23 µM
GI50 (ACHN): 4.51 µM
GI50 [19]: 4 µM
GI50 (MDA-MB-468): 2.22 µM
GI50 [20]: 6.42 µM
GI50 (SR): 3.93 µM
GI50 (CCRF-CEM): 2.89 µM
GI50 (NCI-H23): 3.37 µM
GI50 [21]: 3.22 µM
GI50 [22]: 4.89 µM
GI50 (HT-29): 2.32 µM
GI50 [23]: 2.07 µM
GI50 [24]: 3.14 µM
GI50 [25]: 4.85 µM
GI50 (M14): 2.81 µM
GI50 (U-251): 3.07 µM
GI50 [26]: 3.01 µM
GI50 [27]: 1.88 µM
GI50 (SK-MEL-2): 3.95 µM
GI50 (KM12): 3.63 µM

Source: ChEMBL document CHEMBL3792365, “Dioxol and dihydrodioxin analogs of 2- and 3-phenylacetonitriles as potent anti-cancer agents with nanomolar activity against a variety of human cancer cells” (2016)
